# Bioassay records (PubChem)
# T cell HTS – modulators of CD8 T cell-vesicle binding, primary screen, mouse 2C CD8+ T cells, flow cytometry; 2C CD8+ T cell-vesicle binding; hits give low values; response (vesicle binding), % at 7 µM; 0.068% of 330,000 active;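 active = response, share of CD8 T cells binding vesicles, and their 90th percentile fluorescence all below set limits, cut at about 80% in these data, passing the limit was not always enough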;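 also: values below 100% mean blocked vesicle binding to the CD8+ T cells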
#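 Incubation: binding step 1.5 h, 37 °C, antibody labelling 20 min, ice; system: murine 2C transgenic CD8+ T lymphocytes; technique: cytometric PE anti-B7-1 and Alexa647 anti-CD8 signals after 1% paraformaldehyde fixation; also added: QL9-charged Drosophila Ld/ICAM-1/B7-1 vesicles; control set: naked versus QL9-loaded vesicles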
# CHT allo act – CHT positive allosteric modulators, primary screen, cell-based, membrane potential dye, choline EC20; 0.49% of 310,000 active; High affinity choline transporter 1 (Homo sapiens), Q9GZV3; B-score at 10 µM; CHT-expressing cells; hits give high values; LV-AA mutant CHT in HEK293 cells;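 active = initial fluorescence not abnormally high and integrated response B-score, plate-corrected, over 3 SD above library mean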
# VLA-4 inh – inhibition in human VLA-4 binding assay, primary screen, VLA-4 allosteric modulator project, MLPCN library, flow cytometry, VLA-4 expressing cells. ligand binding flow cytometry. inhibition, % (about 7 µM as worked out from the volumes in the protocol). 0.2% of 330,000 active. AID 2557, 2010; in the data active = inhibition above about 50%
# Target sequence (P13612 whole entry, looked up): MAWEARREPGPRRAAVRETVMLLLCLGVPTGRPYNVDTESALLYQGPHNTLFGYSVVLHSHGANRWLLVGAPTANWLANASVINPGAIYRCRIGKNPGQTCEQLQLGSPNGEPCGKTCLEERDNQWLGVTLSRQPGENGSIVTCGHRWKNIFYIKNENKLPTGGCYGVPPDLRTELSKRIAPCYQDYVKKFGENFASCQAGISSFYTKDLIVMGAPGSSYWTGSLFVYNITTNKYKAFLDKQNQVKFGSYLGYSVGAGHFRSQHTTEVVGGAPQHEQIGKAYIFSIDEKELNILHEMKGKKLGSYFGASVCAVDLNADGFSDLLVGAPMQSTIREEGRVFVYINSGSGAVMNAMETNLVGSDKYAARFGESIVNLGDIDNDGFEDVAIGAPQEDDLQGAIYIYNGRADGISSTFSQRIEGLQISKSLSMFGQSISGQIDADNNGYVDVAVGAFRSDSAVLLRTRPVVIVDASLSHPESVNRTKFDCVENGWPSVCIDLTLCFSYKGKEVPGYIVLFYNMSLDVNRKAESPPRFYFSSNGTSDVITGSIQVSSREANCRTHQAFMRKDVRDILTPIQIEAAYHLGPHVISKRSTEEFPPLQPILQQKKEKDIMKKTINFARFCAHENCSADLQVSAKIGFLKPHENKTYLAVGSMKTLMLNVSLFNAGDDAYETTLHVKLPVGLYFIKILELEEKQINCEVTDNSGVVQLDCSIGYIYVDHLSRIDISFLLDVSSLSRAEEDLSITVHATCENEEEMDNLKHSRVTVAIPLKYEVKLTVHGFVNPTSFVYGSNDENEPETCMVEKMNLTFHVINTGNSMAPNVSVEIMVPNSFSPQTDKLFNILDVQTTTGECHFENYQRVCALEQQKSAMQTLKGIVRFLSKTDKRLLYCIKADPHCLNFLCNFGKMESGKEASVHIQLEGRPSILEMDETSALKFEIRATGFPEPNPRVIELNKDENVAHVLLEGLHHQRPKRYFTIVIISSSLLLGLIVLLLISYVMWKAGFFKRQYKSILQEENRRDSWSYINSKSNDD
# CHT block – inhibitors of human choline transporter CHT; High affinity choline transporter 1 (Homo sapiens), Q9GZV3; CHT-expressing cells, membrane potential dye, choline response; hits give low values; B-score at 10 µM; 0.86% of 310,000 active; AID 488975, 2010;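 active = B-score over 3 SD under the library average, and starting fluorescence ratio not unusually high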;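 also: choline stimulus applied at its EC90 after an EC20 pre-addition; B-score computed on integrated fluorescence ratio after choline addition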
# CHT act confirm – CHT activators, confirmation, cell-based, membrane potential dye, duplicate | shares compounds with CHT allo act | CHT-expressing cells, membrane potential dye fluorescence (FDSS); % of choline EC20–EC90 response window; HEK293 expressing CHT LV-AA mutant; choline added at its EC20 | activation, % at 10 µM | 91% of 2,500 active;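 active = primary screen active, with duplicate mean activation above negative control mean plus 3 SD, cut at about 11% in these data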
# HEK293 MP dye – membrane potential response in parental HEK293 cells, counter-screen for CHT activator project, cell-based, membrane potential dye. membrane potential dye fluorescence (FDSS); measured after EC20 choline addition. ratio readout change at 10 µM, hits read low. AID 623908, 2012. shares compounds with CHT allo act. 62% of 2,500 active;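 active = duplicate-averaged ratio beyond 3 SD from buffer wells, up or down, though filed actives are nearly all decreases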
# * marks the source's active call; other numbers are inactive results; i = inactive; x = no result given. This is a sample that favours compounds with a hit; in the whole collection about 1.5% have one here.
SMILES,T cell HTS,CHT allo act,VLA-4 inh,CHT block,CHT act confirm,HEK293 MP dye
COc1ccc(C(C)=O)cc1CSc1nnc2c(Cl)cc(Cl)cn12,250,9.6*,9,i,84*,-89*
COc1cccc(Cl)c1NC(=O)N1CCN(c2cc(C)nc3ccccc23)CC1,216,6.7*,1,i,42*,-50*
C=C(C)C(=O)Oc1ccc(N2C(=O)[C@@H]3C4C=CC(C4)[C@@H]3C2=O)cc1,214,i,11,i,x,x
COc1ccc(C(C)=O)cc1CSc1nc2ccccc2c(=O)n1-c1ccccc1,467,i,-13,i,x,x
CCC[n+]1c2ccccc2cc2ccccc21,168,i,-2,i,76*,-71*
CCC1(c2ccc(F)cc2)NC(=O)N(CC(=O)N(C)C2CCS(=O)(=O)C2)C1=O (centres undefined),388,i,-15,i,x,x
CCc1ccc(S(=O)(=O)Nc2cc3c(cc2N2CCOCC2)n(C)c(=O)c(=O)n3C)cc1,294,7.2*,21,i,56*,-47*
Nc1ccc2c(c1)N1CCN=C1S2,201,i,4,i,54*,-49*
COc1ccc(C(=O)OCC2CC(c3ccccc3)=NO2)cc1OC (centres undefined),258,i,-2,i,x,x
CN1CCN(c2nc(-c3cccs3)nc3ccccc23)CC1,227,i,5,i,39*,-65*
CCOC(=O)COc1ccc2c(c1)C(=O)CC1(CCN(C(C)=O)CC1)O2,434,i,7,i,x,x
O=C(CSC1=NCCN1)Nc1cccc([N+](=O)[O-])c1,321,6.7*,0,i,51*,-45*
CCN(CCN(C)C)C(=O)c1ccc2c(c1NCCO)C(=O)c1ccccc1C2=O,336,i,2,i,x,x
CCCCCCn1c(CN2CCN(C)CC2)nc2c1c(=O)n(C)c(=O)n2C,433,9.5*,2,i,61*,-46*
CCCNCC(O)Cn1c2ccccc2n2c(=O)cc(C)c(C#N)c12 (centres undefined),316,i,-4,i,46*,-41*
c1cc2c3c(cccc3c1)C(N1CCOCC1)=N2,630,8.5*,1,i,56*,-68*
CCCn1c(CN2CCN(C(=O)OCC)CC2)nc2cc(NC(=O)CC)ccc21,78,i,21,i,9.8*,i
c1ccc(OCCSc2nnc3sc4ccccc4n23)cc1,721,i,2,i,x,x
CCCCc1nnc(NC(=O)c2ccccc2OCc2c(C)noc2C)s1,139,i,4,i,x,x
FC(F)Oc1ccc(-n2cc(-c3ccccc3)[n+]3c2CCCCC3)cc1,200,i,-4,i,x,x
Cc1csc2cc(-c3cccc([N+](=O)[O-])c3)c(-c3cccc([N+](=O)[O-])c3)c[n+]12,170,9.3*,-1,i,86*,-87*
NC(N)=NC(=O)c1nc(Cl)c(N)nc1N,100,7.2*,-7,i,18*,-41*
CCCOP(=O)(c1ccc(N(C)C)cc1)C(O)c1ccc(N(C)C)cc1 (centres undefined),181,i,7,i,x,x
CCC[C@H]1COCCS(=O)(=O)N1Cc1ccccc1F,502,i,4,i,3,i
COc1ccc(C(CCNCc2ccc(N(C)C)cc2)c2ccccc2)cc1 (centres undefined),294,7*,15,i,9,i
COc1ccc(NC(=O)CCCNC(=O)Cn2cnc3sc4c(c3c2=O)CCCC4)c(OC)c1,225,i,-15,i,x,x
CCC(=O)N1CCN(c2ccccc2NC(=O)c2ccc([N+](=O)[O-])o2)CC1,351,8.9*,5,i,12*,i
